Five molecules from ChEMBL document CHEMBL1129642, “Design, synthesis, and evaluation of 2 beta-alkenyl penam sulfone acids as inhibitors of beta-lactamases” (J Med Chem, 1996) can be followed below.

One data set has as its system Bacillus licheniformis. The data set can be described thus: Compound was tested for inhibition of Bacillus licheniformis 749/C, class A of beta-Lactamases. It is filed as functional, organism-based.
For data set [1], the system named is Citrobacter freundii. The data set is described as follows: Compound was tested for inhibition of Citrobacter freundii 1928 in combination with Ceftriaxone. Format: functional. The essentials: (§1)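 MICs determined by serial 2-fold dilution in Mueller-Hinton broth with an inoculum of approximately 10⁵ cfu/mL. The test compound was combined with ceftriaxone.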

For data set [2], the system named is Enterobacter cloacae. The data set can be described thus: Compound was tested for inhibition of Ent. cloacae 908R in combination with Ceftriaxone. Format: functional, organism-based. An outline of the steps:
as §1

Data set [3] relates to Pseudomonas aeruginosa. The data set can be described thus: Compound was tested for inhibition of Pseudomonas aeruginosa 18SH in combination with Ceftriaxone. Format: functional. An outline of the steps: as §1
Data set [4] in a line: (§2) Compound was tested for inhibition of TEM-3, class A of beta-lactamases. It is filed as functional, Escherichia coli.
Data set [5] can be described thus: Compound was tested for inhibition of pTEM-3 from Escherichia coli in combination with Ceftriaxone. It is filed as functional. The essentials:
as §1

The nature of data set [6]: Compound was tested for inhibition of pTEM-4 from Escherichia coli in combination with Ceftriaxone. It is filed as functional. An outline of the steps:
as §1

Data set [7] is described as follows: (§3) Compound was tested for inhibition of TEM-1, class A of beta-lactamases. It is filed as functional, Escherichia coli.
For data set [8], the system named is Citrobacter freundii. The data set is described as follows: (§4) Compound was tested for the half saturation constant derived from concentration dependence studies in Citrobacter freundii. It is filed as organism-based. An outline of the steps:
(§5)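 Purified β-lactamases (C. freundii 1928, E. coli SNO3, TEM-3, SHV-2) reacted with inhibitor. K_S is the half-saturation constant for forming the acyl-enzyme complex, taken from the concentration dependence of that reaction. It was obtained together with the acylation rate k_on and the acyl-enzyme breakdown rate k_off, using previously published kinetic methods.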

In data set [9] the test system is Escherichia coli. The data set can be described thus: (§6) Compound was tested for the half saturation constant derived from concentration dependence studies in Escherichia coli SHV-2. It is filed as organism-based. The essentials:
as §5

In data set [10] the test system is Escherichia coli. The data set is described as follows: (§7) Compound was tested for the half saturation constant derived from concentration dependence studies in Escherichia coli SNO3. It is filed as organism-based. An outline of the steps:
as §5

In data set [11] the test system is Escherichia coli. The data set can be described thus: (§8) Compound was tested for the half saturation constant derived from concentration dependence studies in Escherichia coli TEM-3. Format: organism-based. The essentials:
as §5

For another data set, the target named is Beta-lactamase L1 (Stenotrophomonas maltophilia, UniProt P52700). The data set can be described thus: Compound was tested for inhibition of Beta-lactamase from Xanthomonas maltophila 328.
Data set [12] deals with Citrobacter freundii. The data set is described as follows: Compound was tested for inhibition of Citrobacter freundii 1928 in combination with Ceftriaxone (expressed in MIC). Format: functional, organism-based.
For data set [13], the system named is Enterobacter cloacae. The data set is described as follows: Compound was tested for inhibition of Ent. cloacae 908R in combination with Ceftriaxone (expressed in MIC). Format: functional, organism-based. An outline of the steps: as §1
Data set [14] has as its system Pseudomonas aeruginosa. The data set can be described thus: Compound was tested for inhibition of Pseudomonas aeruginosa 18SH in combination with Ceftriaxone (expressed in MIC). Format: functional, organism-based. An outline of the steps:
as §1

Data set [15] in a line: (§9) Compound was tested for inhibition of pTEM-3 from Escherichia coli in combination with Ceftriaxone (expressed in MIC). Format: functional.
The nature of data set [16]: (§10) Compound was tested for inhibition of pTEM-4 from Escherichia coli in combination with Ceftriaxone (not active). It is filed as functional.
For another data set, the target named is Beta-lactamase OXA-1 (Escherichia coli, UniProt P13661). The data set can be described thus: Compound was tested for inhibition of Beta-lactamase from OXA-1.
Another data set concerns the target Beta-lactamase pse-1 (Escherichia coli, UniProt Q2V0Y6). The data set can be described thus: Compound was tested for inhibition of Beta-lactamase from PSE-1.
In data set [17] the target is T1, Beta-lactamase TEM (Escherichia coli, UniProt P62593). The data set can be described thus: Compound was tested for inhibition of Beta-lactamase from RTEM-1.
For data set [18], the target named is T1, Beta-lactamase TEM. The data set is described as follows: Compound was tested for inhibition of Beta-lactamase from RTEM-2.
Another data set addresses Beta-lactamase SHV-1 (Escherichia coli, UniProt P0AD63). The data set is described as follows: Compound was tested for inhibition of Beta-lactamase from SHV-2.
For data set [19], the target named is T2, Beta-lactamase (Bacillus licheniformis, UniProt P00808). The data set is described as follows: Compound was tested for inhibition of Beta-lactamase from Bacillus licheniformis 749/C.
Data set [20] concerns the target Metallo-beta-lactamase type 2 (Bacteroides fragilis, UniProt P25910). The data set can be described thus: Compound was tested for inhibition of Beta-lactamase from Bacteroides fragilis BF 101.
Data set [21] concerns the target T3, Beta-lactamase (Pseudomonas aeruginosa (strain ATCC 15692 / PAO1 / 1C / PRS 101 / LMG12228), UniProt P24735). The data set can be described thus: Compound was tested for inhibition of Beta-lactamase from Pseudomonas aeruginosa GN10362.
Data set [22] has as its target T3, Beta-lactamase. The data set is described as follows: Compound was tested for inhibition of Beta-lactamase from Pseudomonas aeruginosa MK-1184.
For data set [23], the system named is Citrobacter freundii. Described as §4. Format: functional. An outline of the steps: as §5
Data set [24] has as its system Escherichia coli. The description is as §6. It is filed as functional. The essentials:
as §5

Data set [25] relates to Escherichia coli. Described as §7. It is filed as functional. The essentials:
as §5

In data set [26] the test system is Escherichia coli. Described as §8. Format: functional. An outline of the steps:
as §5

Data set [27] addresses Penicillin-binding protein 2b (Staphylococcus aureus, UniProt Q9XDB3). The data set is described as follows: Compound was tested for inhibition of Penicillin-binding protein 3 from Staphylococcus aureus (Schoch). The essentials:
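Competition for penicillin binding measured on S. aureus Schoch membrane fragments with 14C-labelled benzylpenicillin as the probe. The value is the IC50 (µM) for the PBP 3 band.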

Data set [28] addresses PBP3 from Escherichia coli (K-12) (Escherichia coli, UniProt P0AD68). The data set is described as follows: Compound was tested for inhibition of Penicillin-binding protein 3 from Escherichia coli.
The target of data set [29] is Beta-lactamase (Staphylococcus aureus, UniProt P00807). The data set can be described thus: Compound was tested for inhibition of Beta-lactamase from Staphylococcus aureus PCI.
Data set [30] has as its target Beta-lactamase (Escherichia coli K-12, UniProt P00811). The data set is described as follows: Compound was tested for inhibition of Escherichia coli AmpC, class C of Beta-lactamase.
Data set [31] concerns the target T2, Beta-lactamase. The data set can be described thus: Compound was tested for inhibition of Bacillus licheniformis 749/C, class A of Beta-lactamase.
Data set [32] concerns the target T3, Beta-lactamase. The data set can be described thus: Compound was tested for inhibition of Pseudomonas aeruginosa 18SH, class C of Beta-lactamase.
In data set [33] the target is Beta-lactamase (Citrobacter freundii, UniProt P05193). The data set is described as follows: Compound was tested for inhibition of Citrobacter freundii 1928, class C of Beta-lactamase.
Data set [34] has as its target Penicillin-binding protein 4 (Staphylococcus aureus, UniProt P72355). The data set is described as follows: Compound was tested for inhibition of Penicillin-binding protein 4 from Staphylococcus aureus (Schoch).
Data set [35] addresses T4, Penicillin-binding protein 1B (Escherichia coli K-12, UniProt P02919).
T4 sequence (P02919 whole entry): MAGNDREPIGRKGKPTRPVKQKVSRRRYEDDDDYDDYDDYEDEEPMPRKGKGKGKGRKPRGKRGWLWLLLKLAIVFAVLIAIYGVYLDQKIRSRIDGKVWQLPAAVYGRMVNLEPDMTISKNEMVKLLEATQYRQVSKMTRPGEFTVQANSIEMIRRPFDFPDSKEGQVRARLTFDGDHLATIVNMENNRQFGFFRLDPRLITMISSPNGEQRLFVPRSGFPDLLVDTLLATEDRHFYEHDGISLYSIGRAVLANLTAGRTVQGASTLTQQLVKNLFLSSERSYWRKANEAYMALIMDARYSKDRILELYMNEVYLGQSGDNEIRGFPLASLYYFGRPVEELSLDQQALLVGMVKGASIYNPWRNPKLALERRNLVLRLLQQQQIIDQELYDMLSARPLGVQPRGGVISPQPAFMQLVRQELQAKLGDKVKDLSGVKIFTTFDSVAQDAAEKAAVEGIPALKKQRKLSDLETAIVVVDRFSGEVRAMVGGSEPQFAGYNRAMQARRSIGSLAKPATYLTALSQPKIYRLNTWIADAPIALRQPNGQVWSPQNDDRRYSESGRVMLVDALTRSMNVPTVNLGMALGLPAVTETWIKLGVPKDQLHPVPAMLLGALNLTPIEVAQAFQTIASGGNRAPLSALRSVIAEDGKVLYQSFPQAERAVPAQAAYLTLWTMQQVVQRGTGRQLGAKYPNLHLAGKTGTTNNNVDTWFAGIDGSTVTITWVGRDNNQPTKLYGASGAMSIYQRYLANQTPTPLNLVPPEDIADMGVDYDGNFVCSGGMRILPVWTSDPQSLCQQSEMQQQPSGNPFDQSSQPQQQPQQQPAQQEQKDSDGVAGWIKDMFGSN
The data set is described as follows: Compound was tested for inhibition of Penicillin-binding protein 1b from Escherichia coli. The essentials:
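Penicillin binding was assayed on membrane fragments from E. coli W3110 or S. aureus Schoch, using ¹⁴C-labeled benzylpenicillin as the probe. IC₅₀ values are reported in µM.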

For data set [36], the target named is Peptidoglycan D,D-transpeptidase MrdA (Escherichia coli K-12, UniProt P0AD65). The data set can be described thus: Compound was tested for inhibition of Penicillin-binding protein 2 from Escherichia coli.
Data set [37] can be described thus: Compound was tested for inhibition of Penicillin-binding protein 1 from Staphylococcus aureus (Schoch).
Data set [38] is described as follows: as §3. On the set-up: species or system Escherichia coli.
The nature of data set [39]: as §2. On the set-up: species or system Escherichia coli.
A short description of data set [40]: as §9. An outline of the steps:
as §1

The nature of data set [41]: as §10. An outline of the steps:
as §1

A value given as a limit tells only on which side of the number the result lay.

T3 sequence (P24735 whole entry): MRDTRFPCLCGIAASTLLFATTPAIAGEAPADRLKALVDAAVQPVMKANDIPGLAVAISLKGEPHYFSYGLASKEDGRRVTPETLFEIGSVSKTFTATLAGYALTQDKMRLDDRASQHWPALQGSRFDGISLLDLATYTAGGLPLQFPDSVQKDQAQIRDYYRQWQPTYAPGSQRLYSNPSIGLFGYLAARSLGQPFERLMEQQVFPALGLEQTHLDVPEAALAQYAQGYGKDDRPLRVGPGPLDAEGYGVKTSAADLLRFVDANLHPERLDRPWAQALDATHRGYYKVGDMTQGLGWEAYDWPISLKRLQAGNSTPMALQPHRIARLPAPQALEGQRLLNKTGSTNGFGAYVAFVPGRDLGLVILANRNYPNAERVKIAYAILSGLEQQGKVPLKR
T1 sequence (P62593 whole entry): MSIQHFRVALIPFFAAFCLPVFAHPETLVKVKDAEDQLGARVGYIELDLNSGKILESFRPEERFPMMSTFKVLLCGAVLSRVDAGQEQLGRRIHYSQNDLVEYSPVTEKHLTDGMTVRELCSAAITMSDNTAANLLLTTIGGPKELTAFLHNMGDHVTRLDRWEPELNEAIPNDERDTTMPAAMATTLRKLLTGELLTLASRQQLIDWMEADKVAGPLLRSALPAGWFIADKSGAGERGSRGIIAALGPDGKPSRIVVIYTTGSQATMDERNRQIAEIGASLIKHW
T2 sequence (P00808 whole entry): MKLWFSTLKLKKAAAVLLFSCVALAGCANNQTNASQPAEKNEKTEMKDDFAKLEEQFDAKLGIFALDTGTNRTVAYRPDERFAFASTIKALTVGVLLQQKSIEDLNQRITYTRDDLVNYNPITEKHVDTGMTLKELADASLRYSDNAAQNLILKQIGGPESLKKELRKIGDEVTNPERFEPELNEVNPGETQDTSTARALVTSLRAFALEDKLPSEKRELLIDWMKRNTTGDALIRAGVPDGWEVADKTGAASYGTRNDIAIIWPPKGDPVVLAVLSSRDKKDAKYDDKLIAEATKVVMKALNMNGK
Chain of Beta-lactamase L1 (P52700 whole entry): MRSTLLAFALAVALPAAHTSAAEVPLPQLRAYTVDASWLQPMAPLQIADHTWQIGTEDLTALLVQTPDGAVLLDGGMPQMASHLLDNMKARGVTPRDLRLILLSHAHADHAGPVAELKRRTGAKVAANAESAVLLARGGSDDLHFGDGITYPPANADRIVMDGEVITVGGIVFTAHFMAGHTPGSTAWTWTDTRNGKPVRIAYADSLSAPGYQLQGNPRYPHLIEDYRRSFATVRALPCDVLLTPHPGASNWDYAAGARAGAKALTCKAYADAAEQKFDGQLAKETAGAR
Chain of Beta-lactamase (Escherichia coli K-12, UniProt P00811) (P00811 whole entry): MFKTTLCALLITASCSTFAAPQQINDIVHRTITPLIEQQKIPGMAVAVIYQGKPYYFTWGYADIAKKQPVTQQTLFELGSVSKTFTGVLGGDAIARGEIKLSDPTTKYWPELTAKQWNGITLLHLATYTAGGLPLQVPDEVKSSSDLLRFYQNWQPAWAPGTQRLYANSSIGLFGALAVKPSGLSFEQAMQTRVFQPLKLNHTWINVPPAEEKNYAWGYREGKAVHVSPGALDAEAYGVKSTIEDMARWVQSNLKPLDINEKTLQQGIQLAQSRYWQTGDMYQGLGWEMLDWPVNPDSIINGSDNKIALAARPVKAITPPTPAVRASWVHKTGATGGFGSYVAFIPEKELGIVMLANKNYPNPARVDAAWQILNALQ
Chain of Beta-lactamase SHV-1 (P0AD63 22-286 limits assumed): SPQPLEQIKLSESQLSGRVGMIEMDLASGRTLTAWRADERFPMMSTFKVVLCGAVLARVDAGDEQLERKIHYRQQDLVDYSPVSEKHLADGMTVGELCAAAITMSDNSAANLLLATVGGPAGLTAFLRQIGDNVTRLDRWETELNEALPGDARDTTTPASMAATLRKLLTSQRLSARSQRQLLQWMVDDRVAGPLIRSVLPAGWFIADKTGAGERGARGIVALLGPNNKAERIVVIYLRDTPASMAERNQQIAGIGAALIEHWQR
Chain of Beta-lactamase OXA-1 (P13661 whole entry): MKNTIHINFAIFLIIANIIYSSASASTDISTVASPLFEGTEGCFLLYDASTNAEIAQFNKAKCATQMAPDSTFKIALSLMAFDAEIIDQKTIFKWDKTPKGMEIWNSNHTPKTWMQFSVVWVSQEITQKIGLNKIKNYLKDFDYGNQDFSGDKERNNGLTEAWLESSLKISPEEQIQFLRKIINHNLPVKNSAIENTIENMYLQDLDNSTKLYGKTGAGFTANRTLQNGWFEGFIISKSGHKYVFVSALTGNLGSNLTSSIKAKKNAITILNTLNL
Chain of PBP3 from Escherichia coli (K-12) (P0AD68 whole entry, looked up): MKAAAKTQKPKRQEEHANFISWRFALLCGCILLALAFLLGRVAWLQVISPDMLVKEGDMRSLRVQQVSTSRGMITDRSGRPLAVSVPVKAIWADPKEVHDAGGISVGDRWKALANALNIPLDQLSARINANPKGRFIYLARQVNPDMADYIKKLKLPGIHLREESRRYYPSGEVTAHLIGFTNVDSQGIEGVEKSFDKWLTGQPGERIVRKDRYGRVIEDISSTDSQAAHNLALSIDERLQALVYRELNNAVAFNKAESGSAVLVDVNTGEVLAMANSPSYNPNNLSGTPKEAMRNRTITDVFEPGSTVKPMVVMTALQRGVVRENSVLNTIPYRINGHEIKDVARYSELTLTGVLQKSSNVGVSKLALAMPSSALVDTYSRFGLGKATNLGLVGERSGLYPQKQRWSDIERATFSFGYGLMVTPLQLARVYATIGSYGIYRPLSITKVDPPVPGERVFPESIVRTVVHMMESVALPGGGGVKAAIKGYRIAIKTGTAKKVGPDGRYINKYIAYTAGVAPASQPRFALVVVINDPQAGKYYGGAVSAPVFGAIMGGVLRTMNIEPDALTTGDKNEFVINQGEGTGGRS
Chain of Peptidoglycan D,D-transpeptidase MrdA (P0AD65 whole entry): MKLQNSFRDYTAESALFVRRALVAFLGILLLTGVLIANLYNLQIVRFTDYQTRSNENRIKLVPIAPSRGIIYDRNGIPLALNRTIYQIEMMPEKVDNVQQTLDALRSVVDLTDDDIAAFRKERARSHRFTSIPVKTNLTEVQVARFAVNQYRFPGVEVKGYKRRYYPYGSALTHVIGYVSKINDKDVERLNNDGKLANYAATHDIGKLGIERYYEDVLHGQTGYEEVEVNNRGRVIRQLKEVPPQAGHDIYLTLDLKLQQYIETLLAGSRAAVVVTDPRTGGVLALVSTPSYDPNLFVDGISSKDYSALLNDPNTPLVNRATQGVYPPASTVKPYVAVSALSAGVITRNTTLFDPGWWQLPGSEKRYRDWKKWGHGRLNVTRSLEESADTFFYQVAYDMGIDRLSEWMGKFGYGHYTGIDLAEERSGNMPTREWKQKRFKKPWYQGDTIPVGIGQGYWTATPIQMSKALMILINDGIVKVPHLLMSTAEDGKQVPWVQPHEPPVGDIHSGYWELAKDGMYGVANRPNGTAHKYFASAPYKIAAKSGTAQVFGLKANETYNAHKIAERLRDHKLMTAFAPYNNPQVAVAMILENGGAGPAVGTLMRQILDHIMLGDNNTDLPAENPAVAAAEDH
Chain of Beta-lactamase pse-1 (Q2V0Y6 whole entry): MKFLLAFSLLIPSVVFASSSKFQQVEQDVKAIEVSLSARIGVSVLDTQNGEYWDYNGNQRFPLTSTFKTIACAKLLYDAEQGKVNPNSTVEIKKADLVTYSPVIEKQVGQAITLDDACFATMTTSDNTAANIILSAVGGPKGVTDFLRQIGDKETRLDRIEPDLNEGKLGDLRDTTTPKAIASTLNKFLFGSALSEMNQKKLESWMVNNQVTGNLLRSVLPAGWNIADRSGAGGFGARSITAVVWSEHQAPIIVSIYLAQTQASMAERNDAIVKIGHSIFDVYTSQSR
Chain of Beta-lactamase (Citrobacter freundii, UniProt P05193) (P05193 whole entry): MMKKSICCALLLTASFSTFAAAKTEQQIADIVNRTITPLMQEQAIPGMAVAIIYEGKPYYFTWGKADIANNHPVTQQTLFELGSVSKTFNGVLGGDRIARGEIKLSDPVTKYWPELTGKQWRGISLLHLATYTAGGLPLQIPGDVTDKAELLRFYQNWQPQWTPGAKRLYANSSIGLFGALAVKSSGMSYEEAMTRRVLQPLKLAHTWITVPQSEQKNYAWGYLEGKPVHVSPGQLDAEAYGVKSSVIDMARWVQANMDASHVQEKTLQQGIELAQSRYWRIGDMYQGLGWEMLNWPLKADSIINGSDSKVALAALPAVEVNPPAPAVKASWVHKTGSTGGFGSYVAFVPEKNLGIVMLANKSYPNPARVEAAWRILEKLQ
Chain of Metallo-beta-lactamase type 2 (P25910 whole entry): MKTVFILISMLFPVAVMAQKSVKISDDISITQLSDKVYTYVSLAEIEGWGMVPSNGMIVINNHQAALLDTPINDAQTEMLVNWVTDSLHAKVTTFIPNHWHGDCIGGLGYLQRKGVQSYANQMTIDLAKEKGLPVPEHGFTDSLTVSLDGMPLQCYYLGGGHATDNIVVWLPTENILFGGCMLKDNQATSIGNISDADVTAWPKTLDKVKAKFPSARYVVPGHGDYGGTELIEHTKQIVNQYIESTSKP
Chain of Penicillin-binding protein 4 (P72355 whole entry): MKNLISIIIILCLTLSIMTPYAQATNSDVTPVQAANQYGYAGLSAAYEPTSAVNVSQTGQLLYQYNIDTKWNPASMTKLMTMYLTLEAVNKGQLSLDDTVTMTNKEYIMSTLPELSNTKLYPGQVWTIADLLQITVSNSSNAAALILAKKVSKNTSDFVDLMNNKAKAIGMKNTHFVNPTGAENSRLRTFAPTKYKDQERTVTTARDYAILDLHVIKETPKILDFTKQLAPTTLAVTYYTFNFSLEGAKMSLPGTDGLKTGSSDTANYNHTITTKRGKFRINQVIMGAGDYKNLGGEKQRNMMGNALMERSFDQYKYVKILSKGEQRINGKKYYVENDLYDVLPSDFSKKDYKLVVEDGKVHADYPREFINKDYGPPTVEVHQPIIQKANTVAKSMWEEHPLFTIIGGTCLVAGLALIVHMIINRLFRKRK

For `C[C@]1(/C=C/COC(N)=O)[C@H](C(=O)O)N2C(=O)C[C@H]2S1(=O)=O`, the figures for the 50% inhibitory concentration (IC50) (in the data set on Bacillus licheniformis; in data set [4]; in [7]) were 6.5 µM, 0.76 µM and 9.1 µM, respectively. Also, the minimum inhibitory concentration (MIC) (usually the lowest concentration that inhibits growth of the organism) in the data set on Citrobacter freundii [1] turned out to be 4 µg/mL; with Enterobacter cloacae [2] it was 8 µg/mL; in the data set with Pseudomonas aeruginosa [3], 8 µg/mL; in data set [5], 1 µg/mL; in data set [6], 4 µg/mL.

Take `C[C@]1(Cn2ccnn2)[C@H](C(=O)O)N2C(=O)C[C@H]2S1(=O)=O` [TAZOBACTAM]: the Ks in the data set with Citrobacter freundii [8] turned out to be 110 µM; with Escherichia coli [9], 5 µM; in the data set with Escherichia coli [10], 325 µM; with Escherichia coli [11], 0.74 µM. Moreover, on Beta-lactamase L1, the IC50 (commonly the concentration that gives 50% inhibition) stood at 4000 µM.

`CC(=O)/C=C\[C@@]1(C)[C@H](C(=O)O)N2C(=O)C[C@H]2S1(=O)=O`: the half-maximal inhibitory concentration (IC50) was found to be 3.9 µM with Bacillus licheniformis, 0.42 µM in data set [4] and 10 µM in data set [7]. Besides, the minimal inhibitory concentration (MIC) with Citrobacter freundii [12] turned out to be 1 µg/mL; in the data set with Enterobacter cloacae [13] it was 2 µg/mL; in the data set on Pseudomonas aeruginosa [14], 32 µg/mL; in data set [15], 0.25 µg/mL; in data set [16] it was 2 µg/mL.

Take `C[C@]1(C=CC#N)[C@H](C(=O)O)N2C(=O)C[C@H]2S1(=O)=O` [Ro-481220]: the IC50 in the data set on Bacillus licheniformis was found to be 0.32 µM; against Beta-lactamase OXA-1, 0.1 µM; on Beta-lactamase pse-1 it was 0.09 µM; on Beta-lactamase TEM [17], 1.07 µM; at Beta-lactamase TEM [18], 0.98 µM; against Beta-lactamase SHV-1 it was 0.54 µM. Further, the half-maximal inhibitory concentration (IC50) is 0.32 µM on Beta-lactamase [19]; 200 µM in data set [20]; 0.86 µM on Beta-lactamase [21]; 1.97 µM at Beta-lactamase [22]; 170 µM in data set [27]; over 340 µM in data set [28]. Besides, the IC50 against Beta-lactamase L1 was 24 µM; at Beta-lactamase [29], 0.25 µM. In addition, the MIC in the data set with Citrobacter freundii [12] was found to be 1 µg/mL; in the data set with Enterobacter cloacae [13], 1 µg/mL; in the data set on Pseudomonas aeruginosa [14] it was 4 µg/mL. The Ks in the data set on Citrobacter freundii [23] turned out to be 125 µM; with Escherichia coli [24], 2.3 µM; with Escherichia coli [25], 377 µM; in the data set on Escherichia coli [26] it was 0.56 µM.

On to `C[C@]1(/C=C/C[n+]2ccccc2)[C@H](C(=O)O)N2C(=O)C[C@H]2S1(=O)=O`, for which the IC50 was 330 µM against Beta-lactamase [30]; 1.8 µM against Beta-lactamase [31]; 75 µM against Beta-lactamase [32]; 16 µM on Beta-lactamase [33]; 15 µM in data set [34]; over 10000 µM in data set [35]. Also, the IC50 in [36] worked out at 297 µM; in [37] it was 15 µM; in data set [38], 3.6 µM; in data set [39] it was 0.14 µM. Also, the MIC was 8 µg/mL with Enterobacter cloacae [13], over 16 µg/mL in the data set on Pseudomonas aeruginosa [14], 0.25 µg/mL in data set [40] and 0.5 µg/mL in data set [41].
